# High-throughput results: PubChem, The Scripps Research Institute Molecular Screening Center
# An excerpt weighted towards active compounds, which were near 4.6% of everything screened.
# GPR7 antag: blocks human GPR7 receptor signaling; GPR7-expressing cells, fluorescence antagonist assay; P48145; hit rate 1.1% among 290,000; inhibition, % at 4.4 µM; in the data active = inhibition above about 16%, passing the limit was not always enough;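 also: cells stimulated with the agonist NPW; 0% = agonist with vehicle and 100% = vehicle without agonist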
# CHO parental Ca: counter-screen: ATP calcium response change in parental CHO cells. parental CHO-K1, ATP-induced calcium, Fluo-8 fluorescence. inhibition, % at 5.6 µM. hit rate 0.63% among 330,000;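 active = inhibition above that plate's mean sample inhibition plus 3 SD, cut at about 26% in these data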;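 also: 0% = ATP-challenged DMSO wells and 100% = DMSO wells without ATP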
#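 Assay system: parental CHO cells; Read-out basis: percent inhibition of ATP-evoked calcium rise, normalized to controls; Benchmarks: ATP and no-ATP DMSO wells; Compound dosing: single nominal dose of 5.6 µM per compound; Signal: Fluo-8 calcium dye fluorescence; Also added: ATP as calcium-mobilizing challenge; Repeats: singlicate.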
# OX1R antag-1: antagonists of human orexin 1 receptor | O43613 | CHO/OX1R cells, Fluo-8 calcium fluorescence, orexin A | inhibition, % at 5 µM | hit rate 0.43% among 330,000;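 active = inhibition above its plate's threshold, mean inhibition of all tested compounds on the plate plus 3 SD, cut at about 37% in these data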;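 also: 0% = orexin A challenge wells and 100% = SB-334867-A antagonist wells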
# Target sequence (O43613 whole entry, looked up): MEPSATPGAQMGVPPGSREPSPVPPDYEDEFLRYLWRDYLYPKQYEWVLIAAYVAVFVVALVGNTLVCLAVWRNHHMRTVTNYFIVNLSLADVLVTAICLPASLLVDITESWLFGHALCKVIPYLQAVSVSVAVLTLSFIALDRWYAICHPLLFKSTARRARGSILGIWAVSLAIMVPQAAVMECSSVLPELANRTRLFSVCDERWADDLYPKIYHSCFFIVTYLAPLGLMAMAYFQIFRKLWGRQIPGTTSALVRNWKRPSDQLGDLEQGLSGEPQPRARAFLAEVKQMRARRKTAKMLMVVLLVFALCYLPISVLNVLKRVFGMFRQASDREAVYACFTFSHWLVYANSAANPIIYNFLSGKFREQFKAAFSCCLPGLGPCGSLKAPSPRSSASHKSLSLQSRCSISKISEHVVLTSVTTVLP
# TAAR1 antagonist: human TAAR1 antagonism; inhibition, % at 3 µM; Q96RJ0; CHO RD-HGA16 TAAR1, Fluo-8 calcium fluorescence, antagonist; hit rate 1.5% among 360,000;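 active = inhibition above a per-plate cutoff, the mean inhibition of test compounds on that plate plus 3 SD, cut at about 49% in these data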;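 also: 0% = DMSO plus EC80 beta-PEA response and 100% = DMSO alone without agonist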
#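 Material: CHO RD-HGA16 cells bearing hTAAR1; compound dosing: one-point dosing, 3 µM nominal final; schedule: dye loading 75 min at 37 °C, then 30 min room temperature; measured by: calcium fluorescence with Fluo-8; control set: vehicle and agonist controls; replication: n of 1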
# OX1R antag-2: blocks the human orexin 1 receptor; O43613; OX1R-expressing cells, FRET antagonist read-out; inhibition, % at 6.6 µM; hit rate 1.8% among 330,000; AID 485270; in the data active = inhibition mostly above about 38%, no sharp cut-off; inactive = mostly below about 40%;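 also: 0% = agonist challenge alone and 100% = reference antagonist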
# TAAR1 agonist: agonists of human TAAR1; CHO RD-HGA16 TAAR1, Fluo-8 calcium fluorescence; vehicle wells 0%, saturating PEA agonist 100%; activation, % at 3 µM; hit rate 0.99% among 360,000;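 active = activation above the mean activation of all test compounds in the run plus 3 SD, cut at about 38% in these data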
#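 Assay system: CHO-derived RD-HGA16 cells with stable Gα16 and human TAAR1; timing: 17-24 h seeding, 75 min 37 °C dye, 30 min RT; read-out: % activation from peak over basal fluorescence ratio, DMSO-to-PEA scaled; measured by: kinetic Fluo-8 calcium fluorescence; benchmarks: low control DMSO, high control PEA (EC100); doses: 3 µM single concentration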
# Active calls of the source: *; nt = no result given.
SMILES,GPR7 antag,CHO parental Ca,OX1R antag-1,TAAR1 antagonist,OX1R antag-2,TAAR1 agonist
CCCCN1C(=O)C(CC(=O)NCc2ccco2)CC(C(=O)N2CCOCC2)=C1C (stereo unspecified),nt,nt,nt,-2,nt,1
O=C(O)c1ccc(Sc2nnc3ccccn23)c([N+](=O)[O-])c1,-16,-9,-12,0,72*,7
CCCC(=O)Nc1ccc(Cl)c(NC(=O)c2cccnc2Cl)c1,6,7,1,2,16,39*
O=C(COC(=O)c1cc([N+](=O)[O-])ccc1N1CCOCC1)Nc1ccc(Cl)cc1,0,-1,-14,14,52*,2
COCCCNC(=O)Cn1cc(/C=C(\C#N)C(=O)NC2CCCC2)c2ccccc21,-14,-12,-25,-15,13,3
Cc1cc(NC(=O)CCc2c[nH]c3ccccc23)ccc1Oc1cccnc1,nt,nt,nt,3,nt,0
NC(=S)N1OC[C@@H]2COc3ccc4ccccc4c3[C@@H]21,16*,0,13,13,8,4
O=C1c2[nH]c3ccccc3c2CC1N1C(=O)c2ccccc2C1=O (stereo unspecified),nt,nt,nt,52*,nt,21
Cc1csc(NC(=O)c2cc([N+](=O)[O-])cc([N+](=O)[O-])c2)n1,-4,3,-22,0,64*,7
O=C(Nc1cccc2cccnc12)c1cccc2ccccc12,5,-20,-27,-11,25,3
COc1cc(/C=C2/SC(=S)NC2=O)ccc1OS(=O)(=O)c1ccc(C)cc1,5,6,10,nt,64*,nt
Cc1ccccc1S(=O)(=O)NC(=O)C1(C)CCN1C(=O)Cc1cccs1 (stereo unspecified),nt,nt,nt,-18,nt,3
Cc1nc2ccc(NS(=O)(=O)c3ccc(C)c(C)c3)cc2s1,13,55*,32,12,37,19
Cc1ccc(SCCNC(=O)c2ccc(C)c(S(=O)(=O)Nc3cccc(C)c3)c2)cc1,-12,-7,30,38,38*,10
O=C(OCCOc1cccc(Cl)c1)c1cc(S(=O)(=O)N2CCCCC2)ccc1N1CCOCC1,nt,38*,0,24,-14,0
O=C(O)CCC1c2cc3c4cc2OC2Oc5cc6c(cc51)C(CCC(=O)O)c1cc5c7cc1OC(O6)c1cc6cc(c1)Oc1cc(cc(C(=O)O)c1)Oc1cc8cc(c1)C(Oc1cc(c(cc1C5CCC(=O)O)C3CCC(=O)O)OC(O4)c1cc(cc(c1)Oc1cc(cc(C(=O)O)c1)O8)Oc1cc(cc(C(=O)O)c1)Oc1cc(cc2c1)Oc1cc(cc(C(=O)O)c1)O6)O7 (stereo unspecified),nt,12,21,nt,44,nt
CC1CCCN(S(=O)(=O)c2ccc(NC(=O)CN3CCN(C)CC3)cc2)C1 (stereo unspecified),-7,-4,-12,-9,-2,10
Cc1ccc(S(=O)(=O)NCCOc2nc(N(C)C)nc(N3CCOCC3)n2)cc1,-9,-23,-1,6,48*,9
O=C(COc1ccc([N+](=O)[O-])cc1)N1CCc2ccccc2C1,-8,0,-9,7,11,0
COc1cc(/C=C(/C#N)C(=O)Nc2ccccc2)c(Br)cc1OCc1ccc(C(=O)O)cc1,-20,59*,65*,48,23,22
Cc1ccc(/C=C2/NC(=O)N(Cc3ccccc3)C2=O)s1,2,21,20,35,2,40*
N#CC(/C(=N/S(=O)(=O)c1cccs1)c1ccccc1)c1nc2ccccc2[nH]1 (stereo unspecified),4,-12,-18,30,43*,15
C[C@@H]1NC(=O)c2cc([N+](=O)[O-])cc(I)c2OCC[C@@H](C(=O)NC(CC(=O)O)C(N)=O)NC(=O)[C@H](CC(N)=O)NC1=O (stereo partly specified),3,51*,41,nt,31,nt
Cc1c(C(=O)NN)nn(-c2ccc(F)cc2)c(=O)c1C#N,6,0,-10,-4,48*,4
Cc1cccc(C=NNc2cc(C)c3cccc(C)c3n2)n1,nt,nt,nt,0,nt,0
SMILES,GPR7 antag,CHO parental Ca,OX1R antag-1,TAAR1 antagonist,OX1R antag-2,TAAR1 agonist
COc1ccc(C(=O)CSc2ccc(-c3ccccc3)nn2)cc1,-4,-11,7,-16,69*,1
CCN(CC)C(=O)[C@H]1C[C@H](CC(=O)NCCc2ccccn2)C(=O)N2CCc3c([nH]c4cc(CCC(=O)N(C)C)ccc34)[C@]12C,nt,5,-3,-17,9,25
CCC1CCCCN1S(=O)(=O)c1ccc(C(=O)Nc2nnc(C3CC3)o2)cc1 (stereo unspecified),-1,-17,-28,-22,21,3
CC(=O)c1cccc(NC(=O)c2ccc3ccccc3c2)c1,-1,-20,-21,37,8,20
O=S(=O)(c1ccc2c(c1)OCCO2)N1CCN(c2ncnc3sccc23)CC1,14,40*,20,13,61,10
CCOc1ccc(-c2cc(N)n(S(=O)(=O)c3cccc4nsnc34)n2)cc1,-8,-25,-39,-5,18,-3
O=C(CCn1nc(-c2ccccc2)ccc1=O)N1CCN(c2ccccc2)CC1,1,-12,-17,10,10,8
CC(=O)c1c(O)cc(O)c(C(C)=O)c1O,nt,57*,33,nt,72*,nt
O=C(NCCc1ccc(Cl)cc1)C1CCN(C(=O)N2CCOc3ccccc32)CC1,11,4,-8,50*,8,21
CC(=O)Nc1cccc(C(=O)OCc2ccc([N+](=O)[O-])cc2)c1,-8,-5,-8,-11,18,1
COc1ccc(OCC(=O)OC(C)CN2CCOCC2)cc1 (stereo unspecified),18*,4,-6,14,28,1
COC(=O)c1ccc(N2CCN(S(=O)(=O)c3ccc4ccccc4c3)CC2)c([N+](=O)[O-])c1,8,38*,23,10,46,10
Cc1nc2c(c(=O)c3ccccc3n2C)c(=O)n1-c1ccccc1,-18,-9,-21,-2,8,-1
Cc1nnc(N2C(=O)c3cccc4cccc(c34)C2=O)s1,1,9,-5,2,59*,6
O=C(Nc1ccc(Cl)c(Cl)c1)Oc1ccc(NC(=O)c2ccco2)cc1,3,42*,38,35,32,23
Cc1cc(C(=O)Nc2c(C)nn(Cc3c(Cl)cccc3Cl)c2C)no1,-17,-4,-8,-4,15,13
COc1ccccc1COCC(O)CNCCc1ccc(C(F)(F)F)cc1 (stereo unspecified),19,-11,-16,-14,-7,13
Cc1ccc(OCC(=O)N2CCc3ccccc3C2)c(C)c1,5,-12,-9,3,5,42*
CN(CC(=O)Nc1ccc(F)c(F)c1F)C(=O)CCN1C(=O)C2CC=CCC2C1=O (stereo unspecified),nt,nt,nt,-15,nt,0
COc1ccc(C2=Nn3c(nnc3-c3ccccc3F)SC2)cc1OCC1CC1,nt,-21,0,52*,23,4
Cc1ccccc1S(=O)(=O)N1CCCc2nc(-c3ccc(Br)cc3)ccc21,nt,nt,nt,-33,nt,0
COc1ccc2oc(=O)c(-c3nnc(NCc4ccco4)s3)cc2c1,-4,-9,-26,10,24,9
Cc1[nH]c2ccccc2c1/C=N/NC(=O)c1ccccc1,-5,-15,-8,-4,8,1
COc1cc(OC)c(C(=O)O/N=C(\N)c2cccc(C)c2)cc1OC,-13,-26,-14,0,36*,0
